APJ antagonist – antagonists of human apelin receptor APJ, primary screen, CHO-K1 cells, beta-arrestin complementation, luminescence. P35414. AID 2521, 2010. 0.32% of 330,000 active. inhibition, % at 20 µM;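 active = inhibition above about 40% at 20 µM, limit read from the data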;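 note: cells challenged with 10 nM apelin-13 agonist together with compound; plate controls were apelin-13 plus DMSO wells for no effect and DMSO wells lacking apelin-13 for full effect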
APJ agonist – agonists of human apelin receptor APJ, primary screen, CHO-K1 cells, PathHunter beta-arrestin, luminescence | activation, % at 20 µM | 0% DMSO wells, 100% apelin | 0.11% of 330,000 active | AID 2520, 2010;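 active = activation more than six SD over the plate average, tested at 20 µM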;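 note: 0% = DMSO alone and 100% = apelin-13 at 10 nM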
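system = engineered CHO-K1 APJ arrestin reporter cells | input = 1000 cells per well | timing = overnight seeding, 90 min compound at 25 °C, 1 h detection | measured by = enzyme-fragment complementation luminescence | read-out = beta-arrestin recruitment to APJ as agonist activity, luminescent signal | control set = negative DMSO alone, positive Apelin-13 at 10 nM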
iPSC survival up – enhancers of single-cell hiPSC survival, primary screen, ATPlite luminescence. 100% = ROCK inhibitor wells, 0% = DMSO. survival enhancement, % at 20 µM. 0.044% of 360,000 active; in the data active = survival enhancement above about 18%;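 note: cells exposed to compounds for 16 hours before the ATP read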
CCR6 antagonist – CCR6 receptor antagonists, primary screen, cell-based, CHO-K1, luminescence, beta-arrestin, uHTS; inhibition, % at 20 µM; 0.49% of 340,000 active; AID 493098, 2011; CHO-K1 CCR6 PathHunter beta-arrestin, CCL20-stimulated;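 active = compounds whose inhibition of the agonist-driven luminescence signal at 20 µM reaches about 50%, limit read from the data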;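 note: cells stimulated with CCL20 at 14 nM final; plate controls were DMSO with CCL20 for no effect and DMSO without agonist for full effect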
EBI2 antag – EBI2 receptor antagonists, beta-arrestin recruitment, primary screen, cell-based, luminescence, 7a,25-OHC stimulation, uHTS. 7a,25-OHC stimulated. AID 651636, 2012. 0.81% of 360,000 active. inhibition, % at 5 µM; in the data active = inhibition above about 38%;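 note: enzyme fragment complementation signal reports receptor beta-arrestin coupling in cells; 0% = agonist plus DMSO wells and 100% = wells without agonist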
Target sequence (P32249 whole entry, looked up, the tested form may be a part): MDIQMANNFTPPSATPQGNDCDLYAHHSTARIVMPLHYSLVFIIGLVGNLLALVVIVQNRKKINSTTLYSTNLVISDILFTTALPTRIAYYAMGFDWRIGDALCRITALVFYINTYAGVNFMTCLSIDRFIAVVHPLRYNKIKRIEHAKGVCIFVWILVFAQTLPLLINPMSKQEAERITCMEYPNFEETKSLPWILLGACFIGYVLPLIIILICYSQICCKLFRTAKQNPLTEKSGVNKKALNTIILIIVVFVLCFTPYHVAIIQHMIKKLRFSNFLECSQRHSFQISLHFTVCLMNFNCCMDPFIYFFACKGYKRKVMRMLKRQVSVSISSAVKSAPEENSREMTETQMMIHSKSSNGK
CXCR6 block – CXCR6 receptor inhibitors, primary screen, cell-based, beta-arrestin, luminescence, CHO-K1 PathHunter, 1536-well; inhibition, % at 20 µM; 0.36% of 360,000 active; C-X-C chemokine receptor type 6 (Homo sapiens), O00574; in the data active = inhibition above about 34%, passing the limit was not always enough;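 note: antagonist mode with CXCL16 agonist at 10 nM final; 0% = 10 nM CXCL16 with DMSO and 100% = unstimulated wells without agonist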
EBI2 antag conf – EBI2 antagonist hit retest, beta-arrestin, confirmation, cell-based, single concentration, luminescence, 7a,25-OHC stimulation | shares compounds with EBI2 antag | 29% of 2,400 active | AID 651997, 2013 | inhibition, % at 5 µM | 7a,25-OHC antagonism;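 active = inhibition of at least 50%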
EBI2 agonist – EBI2 agonist activity of antagonist hits, confirmation, counter-screen for EBI2 antagonist project, cell-based, single concentration, agonist mode, luminescence; shares compounds with EBI2 antag; EBI2-expressing cells, 60 min; 0% vehicle, 100% 7α,25-dihydroxycholesterol control; activation, % at 5 µM; 2,400 tested, under 10 active; AID 652000, 2013;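 active = activation of at least 50%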
bGal cs – E. coli beta-galactosidase enzyme inhibition, confirmation, counter-screen for EBI2 antagonist project, biochemical, luminescence, single concentration | inhibition, % at 5 µM | shares compounds with EBI2 antag | AID 652176, 2013 | purified beta-galactosidase, luminescent Galacton Star, 15 min | 1% of 2,400 active;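 active = replicate-average signal at least 3 plate SD below neutral wells, shown as high inhibition, flagging enzyme-inhibiting false positives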;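 note: 0% = DMSO wells with enzyme and 100% = wells lacking enzyme; higher means stronger loss of beta-gal luminescence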
Active calls of the source: *; nt = not tested or not shown. Most compounds without a hit are left out; they make up all but 1.5% or so of the library.

SMILES	APJ antagonist	APJ agonist	iPSC survival up	CCR6 antagonist	EBI2 antag	CXCR6 block	EBI2 antag conf	EBI2 agonist	bGal cs
O=C(Nc1ccc2c(c1)OCCO2)C(c1ccnc2ccccc12)N1CCN(C/C=C/c2ccccc2)CC1 (stereo not drawn)	nt	nt	-2	nt	50*	-4	42	0	-1
O=c1c2ccccc2n2c(-c3ccc(C(F)(F)F)cc3)nnc2n1Cc1ccccc1	-7	2	-1	19	47*	19	22	-1	-10
CC1CCc2[nH]c3ccc(C(=O)N4CCCC(C(F)(F)F)C4)cc3c2C1 (stereo not drawn)	7	-3	0	-10	41	10	nt	nt	nt
CCOC(=O)c1c(C)nc(C)c(C(=O)OCC)c1-c1cccc([N+](=O)[O-])c1	nt	nt	5	nt	59*	-3	35	0	7
CCOc1ccc(C2C(C(=O)OC)=CN(C(C)c3ccccc3)C=C2C(=O)OC)cc1 (stereo not drawn)	-7	-1	0	12	10	6	nt	nt	nt
Cc1ccc(NC2=CC(=O)CC(c3ccccc3)C2)cc1 (stereo not drawn)	2	0	0	6	55*	-6	42	2	5
O=C(/C=C/c1ccco1)N1CCN(S(=O)(=O)/C=C/c2ccccc2)CC1	-25	3	0	-1	79*	-2	48	3	2
Cc1ccc(C2(c3ccccc3)NC(=O)N(CC(=O)NCc3ccco3)C2=O)cc1C (stereo not drawn)	-3	3	-2	5	7	-4	nt	nt	nt
C=C(C)Cn1c2ccc(NC(=S)NCc3ccccc3F)cc2c(=O)n1C	nt	nt	-1	nt	-7	-8	nt	nt	nt
CCCc1ccc2oc(C(=O)N3CCN(c4cnccn4)CC3)c(C)c2c1	11	-3	0	6	34	-9	nt	nt	nt
Cc1cccc(/C=C/C(=O)c2ccc(N3CCOCC3)cc2)c1	12	-3	nt	nt	nt	nt	nt	nt	nt
CCOC(=O)C1CCN(C(=O)c2cc3cc(Cl)ccc3[nH]2)CC1	5	-5	-1	5	89*	-5	67*	2	3
COc1cc(/C=C/C(=O)N2CCN(Cc3ccccc3)CC2)cc(OC)c1OC	18	-1	1	12	61*	4	27	1	7
O=C(COc1ccc(F)cc1Br)N1CCN(S(=O)(=O)/C=C/c2ccccc2)CC1	0	-5	0	0	38	-11	nt	nt	nt
CCN(CC)c1ccc(C(=O)NNC(=O)CCl)cc1	17	-2	-1	0	-1	5	nt	nt	nt
COc1cc(-c2ccc3sc(-c4ccsc4)c(C#CCO)c3c2)cc(OC)c1OC	-5	1	-1	-9	-2	-11	nt	nt	nt
C[C@@H]1CN([C@H](C)CO)C(=O)CCCn2nncc2CO[C@@H]1CN(C)S(=O)(=O)c1cccc(F)c1	nt	nt	-1	nt	56*	4	27	0	5
CN(C)c1nc(N)c(C#N)c(C#N)c1C#N	nt	nt	1	4	-6	-1	nt	nt	nt

Bioassay records deposited in PubChem by Sanford-Burnham Center for Chemical Genomics.
